Laboratory results published in ChEMBL document CHEMBL4004832, “Synthesis, surfactant properties and antimicrobial activities of methyl glycopyranoside ethers” (2017).

Experiments:
[1] = system: Staphylococcus aureus; assay: Antibacterial activity against Staphylococcus aureus ATCC 29213 after 18 hrs by broth microdilution assay; assay type: functional; conditions: ATCC 29213, 18 h
Method in brief: (§1)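 Broth MIC testing on Gram-positive strains followed CLSI M100-S17 recommendations. […] Values are in mmol/L. Amoxicillin was the control for Listeria and Enterococcus strains and oxacillin for S. aureus strains.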

[2] = system: Listeria monocytogenes; assay: Antibacterial activity against Listeria monocytogenes isolate 015189074801 after 18 hrs by broth microdilution assay; assay type: functional; conditions: isolate 015189074801, 18 h; method in brief: as §1
[3] = system: Staphylococcus aureus; assay: Antibacterial activity against daptomycin-resistant Staphylococcus aureus isolate ST 2015-0989 after 18 hrs by broth microdilution assay; assay type: functional; conditions: isolate ST 2015-0989, 18 h
Method in brief: (§2)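 Staphylococcus aureus reference strains and methicillin- and daptomycin-resistant isolates tested by MIC according to CLSI guidance (M100-S17), with oxacillin as control. The endpoint is the lowest concentration with no growth in all replicates versus a negative control at 18 h. Values are reported in mmol/L.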

[4] = system: Staphylococcus aureus; assay: Antibacterial activity against methicillin-resistant Staphylococcus aureus Mu3 after 18 hrs by broth microdilution assay; assay type: functional; conditions: Mu3, 18 h; method in brief: as §2
[5] = system: Staphylococcus aureus; assay: Antibacterial activity against methicillin-resistant Staphylococcus aureus isolate HT 2004-0012 after 18 hrs by broth microdilution assay; assay type: functional; conditions: isolate HT 2004-0012, 18 h; method in brief: as §2
[6] = system: Enterococcus faecium; assay: Antibacterial activity against […] Enterococcus faecium isolate 0151850763 after 18 hrs by broth microdilution assay; assay type: functional; conditions: isolate 0151850763, 18 h
Method in brief: (§3)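 Enterococcus faecium strains (reference, clinical isolates, VanA isolate) tested by MIC following CLSI recommendations (M100-S17), with amoxicillin as control. […] Values are expressed in mmol/L.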

[7] = system: Enterococcus faecium; assay: Antibacterial activity against Enterococcus faecium isolate 015205261801 after 18 hrs by broth microdilution assay; assay type: functional; conditions: isolate 015205261801, 18 h; method in brief: as §3
[8] = system: Enterococcus faecalis; assay: Antibacterial activity against Enterococcus faecalis isolate 015206179901 after 18 hrs by broth microdilution assay; assay type: functional; conditions: isolate 015206179901, 18 h; method in brief: as §1
[9] = system: Staphylococcus aureus; assay: Antibacterial activity against methicillin-resistant Staphylococcus aureus LAC USA300 after 18 hrs by broth microdilution assay; assay type: functional; method in brief: as §2
[10] = Surfactant property of the compound in water assessed as critical micelle concentration or minimal hydrotropic concentration by platinum rod based tensiometric method
Method in brief: (§4)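 Surface tension of aqueous solutions was measured by a rod method based on the Wilhelmy plate. Water was progressively concentrated with a stock surfactant solution at constant volume. At each concentration, readings continued until stable (SD of the last 5 values 0.2 mN/m). MHC or CMC and the plateau γsat were taken from the tension vs concentration curves.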

[11] = system: Staphylococcus aureus; assay: Antibacterial activity against methicillin-resistant Staphylococcus aureus isolate HT 2002-0417 after 18 hrs by broth microdilution assay; assay type: functional; conditions: isolate HT 2002-0417, 18 h; method in brief: as §2
[12] = system: Staphylococcus aureus; assay: Antibacterial activity against Staphylococcus aureus ATCC 25923 after 18 hrs by broth microdilution assay; assay type: functional; conditions: ATCC 25923, 18 h; method in brief: as §2
[13] = system: Staphylococcus aureus; assay: Antibacterial activity against daptomycin-resistant Staphylococcus aureus isolate ST 2015-0188 after 18 hrs by broth microdilution assay; assay type: functional; conditions: isolate ST 2015-0188, 18 h; method in brief: as §2
[14] = system: Listeria monocytogenes; assay: Antibacterial activity against Listeria monocytogenes isolate 015181840701 after 18 hrs by broth microdilution assay; assay type: functional; conditions: isolate 015181840701, 18 h; method in brief: as §1
[15] = system: Listeria monocytogenes; assay: Antibacterial activity against Listeria monocytogenes isolate 015170199001 after 18 hrs by broth microdilution assay; assay type: functional; conditions: isolate 015170199001, 18 h; method in brief: as §1
[16] = system: Enterococcus faecium; assay: Antibacterial activity against Enterococcus faecium CIP 103510 after 18 hrs by broth microdilution assay; assay type: functional; conditions: CIP 103510, 18 h; method in brief: as §3
[17] = system: Listeria monocytogenes; assay: Antibacterial activity against Listeria monocytogenes CIP 103575 after 18 hrs by broth microdilution assay; assay type: functional; conditions: CIP 103575, 18 h; method in brief: as §1
[18] = system: Staphylococcus aureus; assay: Antibacterial activity against daptomycin-resistant Staphylococcus aureus isolate ST 2014-1288 after 18 hrs by broth microdilution assay; assay type: functional; conditions: isolate ST 2014-1288, 18 h; method in brief: as §2
[19] = system: Enterococcus faecium; assay: Antibacterial activity against Enterococcus faecium isolate 015205731401 after 18 hrs by broth microdilution assay; assay type: functional; conditions: isolate 015205731401, 18 h; method in brief: as §1
[20] = system: Staphylococcus aureus; assay: Antibacterial activity against methicillin-resistant Staphylococcus aureus isolate LY 1999-0053 after 18 hrs by broth microdilution assay; assay type: functional; conditions: isolate LY 1999-0053, 18 h; method in brief: as §2
[21] = system: Enterococcus faecalis; assay: Antibacterial activity against Enterococcus faecalis ATCC 29212 after 18 hrs by broth microdilution assay; assay type: functional; conditions: ATCC 29212, 18 h; method in brief: as §1
[22] = system: Staphylococcus aureus; assay: Antibacterial activity against methicillin-resistant Staphylococcus aureus isolate HT 2006-1004 after 18 hrs by broth microdilution assay; assay type: functional; conditions: isolate HT 2006-1004, 18 h; method in brief: as §2
[23] = system: Pseudomonas aeruginosa; assay: Antibacterial activity against Pseudomonas aeruginosa ATCC 27853 after 18 hrs by broth microdilution assay; assay type: functional; conditions: ATCC 27853, 18 h
[24] = system: Escherichia coli; assay: Antibacterial activity against Escherichia coli ATCC 8739 after 18 hrs by broth microdilution assay; assay type: functional; conditions: ATCC 8739, 18 h
[25] = Surfactant property of the compound in aqueous solution assessed as critical micelle concentration or minimal hydrotropic concentration; method in brief: as §4

CCCCCCCCCCCCOC[C@H]1O[C@H](OC)[C@H](O)[C@@H](O)[C@H]1O
180 µM: MIC [2] | MIC [8] | MIC [14] | MIC [15] | MIC [17] | MIC [21]
> 710 µM: MIC [1] | MIC [3] | MIC [4] | MIC [5] | MIC [9] | MIC [11] | MIC [12] | MIC [13] | MIC [16] | MIC [18] | MIC [20] | MIC [22]
90 µM: MIC [19]
350 µM: MIC [6]
0.47 mmol/L: CMC [10]
20 µM: MIC [7]

CCCCC[C@@H]1OC[C@H]2O[C@H](OC)[C@H](O)[C@@H](O)[C@@H]2O1
> 4000 µM: MIC [1] | MIC [23] | MIC [24] | MIC [17] | MIC [21]
6.5 mmol/L: CMC [10]

CCCCCCCCCCCCO[C@H]1[C@H](OC)O[C@@H](C)[C@H](O)[C@H]1O
50 µM: MIC [1] | MIC [5] | MIC [6] | MIC [7] | MIC [8] | MIC [16] | MIC [21]
90 µM: MIC [2] | MIC [9] | MIC [11] | MIC [12] | MIC [14] | MIC [15] | MIC [17] | MIC [18] | MIC [20] | MIC [22]
180 µM: MIC [3] | MIC [4] | MIC [13]
20 µM: MIC [19]

CCCCCCCCCCCC(=O)OC[C@H]1O[C@H](O[C@]2(CO)O[C@H](CO)[C@@H](O)[C@@H]2O)[C@H](O)[C@@H](O)[C@@H]1O
0.25 mmol/L: CMC [25]

CCCCCCCCCCCCOC[C@H]1O[C@H](OC)[C@@H](O)[C@@H](O)[C@@H]1O
40 µM: MIC [6] | MIC [7] | MIC [14] | MIC [15] | MIC [19] | MIC [21]
20 µM: MIC [2]
180 µM: MIC [3] | MIC [4] | MIC [13] | MIC [22]
90 µM: MIC [1] | MIC [5] | MIC [8] | MIC [9] | MIC [11] | MIC [12] | MIC [16] | MIC [17] | MIC [18] | MIC [20]

CCCCCCCCCCCC(=O)OC[C@H]1O[C@H](OC)[C@H](O)[C@@H](O)[C@@H]1O
320 µM: MIC [1]
0.052 mmol/L: CMC [25]
80 µM: MIC [17]

CCCCCCCCCCC[C@@H]1OC[C@H]2O[C@@H](OC)[C@H](O)[C@@H](O)[C@@H]2O1
180 µM: MIC [1] | MIC [3] | MIC [4] | MIC [5] | MIC [9] | MIC [12] | MIC [13] | MIC [14] | MIC [18] | MIC [20] | MIC [21] | MIC [22]
40 µM: MIC [2] | MIC [15] | MIC [17] | MIC [19]
90 µM: MIC [6] | MIC [8] | MIC [16]
370 µM: MIC [11]
20 µM: MIC [7]

CCCCCCCCCCCCOC[C@H]1OC(O)[C@H](O)[C@@H](O)[C@@H]1O (stereo not given in full)
0.5 mmol/L: CMC [25]

CCCCCCCCOC[C@H]1O[C@H](OC)[C@H](O)[C@@H](O)[C@@H]1O
2000 µM: MIC [1] | MIC [17]
> 4000 µM: MIC [23] | MIC [24] | MIC [21]
0.434 mmol/L: CMC [10]

CCCCCOC[C@H]1O[C@H](OC)[C@H](O)[C@@H](O)[C@@H]1O
35 mmol/L: CMC [10]
> 4000 µM: MIC [1] | MIC [23] | MIC [24] | MIC [17] | MIC [21]

CCCCCCCCCCCCO[C@@H]1O[C@H](CO)[C@@H](O)[C@H](O)[C@H]1O
0.19 mmol/L: CMC [25]

CCCCCCCCC[C@@H]1OC[C@H]2O[C@H](OC)[C@H](O)[C@@H](O)[C@@H]2O1
0.15 mmol/L: CMC [10]
